Source: ChEMBL document CHEMBL1153955, “Indolylarylsulfones bearing natural and unnatural amino acids. Discovery of potent inhibitors of HIV-1 non-nucleoside wild type and resistant mutant strains reverse transcriptase and coxsackie B4 virus” (J Med Chem, 2009)

Assays:
[1] = test system: Respiratory syncytial virus; assay: Antiviral activity against RSV Long in human HeLa cells assessed as protection against virus-induced cytopathicity; assay type: functional, organism-based
In short: (§1)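 Confluent cell monolayers inoculated with 100 CCID₅₀ virus. After 1-2 h adsorption, residual virus removed and cultures incubated with varying compound concentrations. Cytopathicity scored once it reached completion in untreated infected controls. EC₅₀ = dose reducing virus-induced cytopathogenicity by 50%.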

[2] = test system: Vesicular stomatitis virus; assay: Antiviral activity against VSV in human HeLa cells assessed as protection against virus-induced cytopathicity; assay type: functional, organism-based
[3] = test system: Human immunodeficiency virus 1; assay: Antiviral activity against HIV1 3B in human CEM cells assessed as protection against virus-induced cytopathicity after 4 days; assay type: functional, organism-based; conditions: Human immunodeficiency virus 1, 3B, CCRF-CEM, 96 h
In short: (§2)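 CEM cells (~3 × 10⁵ cells/mL) infected with ~100 CCID₅₀ per mL of HIV-1 (IIIB) or HIV-2 (ROD), then seeded into wells containing compound dilutions. After 4 days at 37 °C, syncytium (giant cell) formation was examined microscopically. EC₅₀ = concentration protecting CEM cells from HIV cytopathicity by 50%.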

[4] = test system: Human immunodeficiency virus 2; assay: Antiviral activity against HIV2 ROD in human CEM cells assessed as protection against virus-induced cytopathicity after 4 days; assay type: functional, organism-based; conditions: Human immunodeficiency virus 2, ROD, CCRF-CEM, 96 h; in short: as §2
L1210 = assay: Antiproliferative activity against mouse L1210 cells after 2 days; assay type: cell-based; conditions: L1210, 48 h
In short: (§3)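 Cells seeded at 5 × 10⁴ to 7.5 × 10⁴ cells/200 µL with or without serial compound dilutions; incubated at 37 °C for 2 days (L1210) or 3 days (Molt4/C8, CEM). Cell numbers counted with a Coulter counter. CC₅₀ = concentration reducing proliferation by 50% versus untreated controls, read from plots of cell number (% of control) against concentration. Means of at least two independent experiments.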

[5] = Antiproliferative activity against human Molt4/C8 cells after 3 days; assay type: cell-based; conditions: MOLT-4, 72 h; in short: as §3
CCRF-CEM = assay: Antiproliferative activity against human CEM cells after 3 days; assay type: cell-based; conditions: 72 h; in short: as §3
[6] = test system: Human immunodeficiency virus 1; assay: Antiviral activity against HIV1 with reverse transcriptase L100I mutation in human CEM cells assessed as protection against virus-induced cytopathicity; assay type: functional, organism-based; conditions: Human immunodeficiency virus 1, CCRF-CEM
In short: (§4)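 CEM cells (~3 × 10⁵ cells/mL) were infected with ~100 CCID₅₀ virus per mL and seeded with serial compound dilutions. After 4 days at 37 °C, syncytium (giant cell) formation was scored microscopically. EC₅₀ is the concentration giving 50% protection against virus cytopathicity.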

[7] = test system: Human immunodeficiency virus 1; assay: Antiviral activity against HIV1 with reverse transcriptase K103N mutation in human CEM cells assessed as protection against virus-induced cytopathicity; assay type: functional, organism-based; conditions: Human immunodeficiency virus 1, CCRF-CEM; in short: as §4
[8] = test system: Human immunodeficiency virus 1; assay: Antiviral activity against HIV1 with reverse transcriptase Y181C mutation in human CEM cells assessed as protection against virus-induced cytopathicity; assay type: functional, organism-based; conditions: Human immunodeficiency virus 1, CCRF-CEM; in short: as §4
[9] = test system: Human immunodeficiency virus 1; assay: Antiviral activity against HIV1 with reverse transcriptase Y181I mutation in human CEM cells assessed as protection against virus-induced cytopathicity; assay type: functional, organism-based; conditions: Human immunodeficiency virus 1, CCRF-CEM; in short: as §4
[10] = test system: Human immunodeficiency virus 1; assay: Antiviral activity against HIV1 with reverse transcriptase Y188L mutation in human CEM cells assessed as protection against virus-induced cytopathicity; assay type: functional, organism-based; conditions: Human immunodeficiency virus 1, CCRF-CEM; in short: as §4
[11] = target: Human immunodeficiency virus type 1 reverse transcriptase (Human immunodeficiency virus 1, UniProt Q72547); assay: Inhibition of HIV1 reverse transcriptase p66/p51; conditions: read-out: IC50
[12] = target: Human immunodeficiency virus type 1 reverse transcriptase (Human immunodeficiency virus 1, UniProt Q72547, L100I); assay: Inhibition of HIV1 reverse transcriptase p66/p51 L100I mutant; conditions: read-out: IC50
In short: (§5)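 Substrate was 0.5 µg poly(rA)/oligo(dT) 10:1 (0.3 µM 3′-OH ends) with 10 µM [³H]dTTP, at 37 °C. Acid-precipitable radioactivity was counted on GF/C filters after TCA washes.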

[13] = target: Human immunodeficiency virus type 1 reverse transcriptase (Human immunodeficiency virus 1, UniProt Q72547, K103N); assay: Inhibition of HIV1 reverse transcriptase p66/p51 K103N mutant; conditions: read-out: IC50; in short: as §5
[14] = target: Human immunodeficiency virus type 1 reverse transcriptase (Human immunodeficiency virus 1, UniProt Q72547, Y181I); assay: Inhibition of HIV1 reverse transcriptase p66/p51 Y181I mutant; conditions: read-out: IC50; in short: as §5
[15] = Cytotoxicity against human HeLa cells assessed as drug level causing microscopically detectable alteration of normal cell morphology after 3 days; assay type: cell-based
In short: (§6)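 Serial compound dilutions added to confluent HeLa or Vero monolayers. MCC = minimum concentration causing microscopically detectable alteration of cell morphology after 3 days of incubation.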

[16] = Cytotoxicity against african green monkey Vero cells assessed as drug level causing microscopically detectable alteration of normal cell morphology after 3 days; assay type: cell-based; conditions: chlorocebus sabaeus; in short: as §6
Coxsackievirus B4 [17] = assay: Antiviral activity against Coxsackievirus B4 in human HeLa cells assessed as protection against virus-induced cytopathicity; assay type: functional, organism-based; conditions: Enterovirus B; in short: as §1
Coxsackievirus B4 [18] = assay: Antiviral activity against Coxsackievirus B4 in african green monkey Vero cells assessed as protection against virus-induced cytopathicity; assay type: functional, organism-based; conditions: Enterovirus B; in short: as §1
Human respirovirus 3 = assay: Antiviral activity against Parainfluenza virus type 3 in african green monkey Vero cells assessed as protection against virus-induced cytopathicity; assay type: functional, organism-based; conditions: Human respirovirus 3, Vero; in short: as §1
[19] = test system: Mammalian orthoreovirus 1; assay: Antiviral activity against Reovirus 1 in african green monkey Vero cells assessed as protection against virus-induced cytopathicity; assay type: functional, organism-based; conditions: Mammalian orthoreovirus 1, Vero; in short: as §1
Sindbis virus = assay: Antiviral activity against Sindbis virus in african green monkey Vero cells assessed as protection against virus-induced cytopathicity; assay type: functional, organism-based; in short: as §1
Punta Toro virus = assay: Antiviral activity against Punta Toro virus in african green monkey Vero cells assessed as protection against virus-induced cytopathicity; assay type: functional, organism-based; in short: as §1
[20] = Cytotoxicity against human HEL cells assessed as drug level causing microscopically detectable alteration of normal cell morphology after 3 days; assay type: cell-based
Human alphaherpesvirus 1 [21] = assay: Antiviral activity against HSV1 KOS in human HEL cells assessed as protection against virus-induced cytopathicity; assay type: functional, organism-based; conditions: Human alphaherpesvirus 1, KOS
Human alphaherpesvirus 2 = assay: Antiviral activity against HSV2 G in human HEL cells assessed as protection against virus-induced cytopathicity; assay type: functional, organism-based; conditions: Human alphaherpesvirus 2, strain G; in short: as §1
Vaccinia virus = assay: Antiviral activity against Vaccinia virus Lederle in human HEL cells assessed as protection against virus-induced cytopathicity; assay type: functional, organism-based; conditions: Orthopoxvirus vaccinia
[22] = test system: Vesicular stomatitis virus; assay: Antiviral activity against VSV in human HEL cells assessed as protection against virus-induced cytopathicity; assay type: functional, organism-based
Human alphaherpesvirus 1 [23] = assay: Antiviral activity against thymidine kinase deficient and acyclovir resistant HSV1 KOS in human HEL cells assessed as protection against virus-induced cytopathicity; assay type: functional, organism-based; conditions: Human alphaherpesvirus 1, KOS
[24] = Cytotoxicity against MDCK cells assessed as drug level causing microscopically detectable alteration of normal cell morphology; assay type: cell-based, Canis lupus familiaris; conditions: dog
[25] = Cytotoxicity against MDCK cells by MTS assay; assay type: cell-based, Canis lupus familiaris; conditions: dog
Influenza A virus [26] = assay: Antiviral activity against influenza H1N1 virus in MDCK cells assessed as reduction of virus-induced cytopathicity by visual cytopathic effect scoring method; assay type: functional, organism-based
Influenza A virus [27] = assay: Antiviral activity against influenza H1N1 virus in MDCK cells assessed as reduction of virus-induced cytopathicity by MTS method; assay type: functional, organism-based; conditions: Influenza A virus, H1N1, MDCK
Influenza A virus H3N2 [28] = assay: Antiviral activity against influenza H3N2 virus in MDCK cells assessed as reduction of virus-induced cytopathicity by visual cytopathic effect scoring method; assay type: functional, organism-based
Influenza A virus H3N2 [29] = assay: Antiviral activity against influenza H3N2 virus in MDCK cells assessed as reduction of virus-induced cytopathicity by MTS method; assay type: functional, organism-based
Influenza B virus [30] = assay: Antiviral activity against influenza B virus in MDCK cells assessed as reduction of virus-induced cytopathicity by visual cytopathic effect scoring method; assay type: functional, organism-based
Influenza B virus [31] = assay: Antiviral activity against influenza B virus in MDCK cells assessed as reduction of virus-induced cytopathicity by MTS method; assay type: functional, organism-based
[32] = Cytotoxicity against feline CRFK cells by MTS assay; assay type: cell-based, Felis catus; conditions: cat
Feline coronavirus = assay: Antiviral activity against Feline coronavirus in feline […] cells assessed as inhibition of virus-induced cytopathicity; assay type: functional, organism-based; conditions: Alphacoronavirus 1
Felid alphaherpesvirus 1 = assay: Antiviral activity against Feline herpesvirus in feline […] cells assessed as inhibition of virus-induced cytopathicity; assay type: functional, organism-based

Question: For Cc1cc(C)cc(S(=O)(=O)c2c(C(=O)NCCC(N)=O)[nH]c3ccc(Cl)cc23)c1, which EC50 [1] is on record?
Answer: > 4 µM

Question: And the EC50 [2]?
Answer: > 4 µM

Question: What about the EC50 [3] of the same compound?
Answer: 0.001 µM

Question: What about the EC50 [4] of the same compound?
Answer: > 10 µM

Question: And the IC50 (L1210)?
Answer: 26 µM

Question: What about the IC50 [5] of the same compound?
Answer: 9 µM

Question: And the IC50 (CCRF-CEM)?
Answer: 16 µM

Question: What about the IC50 [6] of the same compound?
Answer: 0.007 µM

Question: What about the IC50 [7] of the same compound?
Answer: 0.019 µM

Question: What about the IC50 [8] of the same compound?
Answer: 0.078 µM

Question: What about the IC50 [9] of the same compound?
Answer: > 1 µM

Question: What about the IC50 [10] of the same compound?
Answer: ≥ 1 µM

Question: And the IC50 [11]?
Answer: 0.027 µM

Question: What about the IC50 [12] of the same compound?
Answer: 0.143 µM

Question: What about the IC50 [13] of the same compound?
Answer: 0.351 µM

Question: And the IC50 [14]?
Answer: 5.05 µM

Question: What about the MCC at 72 h [15] of the same compound?
Answer: 20 µM

Question: And the MCC at 72 h [16]?
Answer: 100 µM

Question: What about the EC50 (Coxsackievirus B4 [17]) of the same compound?
Answer: > 4 µM

Question: And the EC50 (Coxsackievirus B4 [18])?
Answer: 12 µM

Question: What about the EC50 (Human respirovirus 3) of the same compound?
Answer: > 20 µM

Question: And the EC50 [19]?
Answer: > 20 µM

Question: What about the EC50 (Sindbis virus) of the same compound?
Answer: > 20 µM

Question: What about the EC50 (Punta Toro virus) of the same compound?
Answer: > 20 µM

Question: And the MCC at 72 h [20]?
Answer: 20 µM

Question: And the EC50 (Human alphaherpesvirus 1 [21])?
Answer: > 4 µM

Question: What about the EC50 (Human alphaherpesvirus 2) of the same compound?
Answer: > 4 µM

Question: What about the EC50 (Vaccinia virus) of the same compound?
Answer: > 4 µM

Question: And the EC50 [22]?
Answer: > 4 µM

Question: And the EC50 (Human alphaherpesvirus 1 [23])?
Answer: > 4 µM

Question: What about the MCC [24] of the same compound?
Answer: 20 µM

Question: And the CC50 [25]?
Answer: 9.7 µM

Question: And the EC50 (Influenza A virus [26])?
Answer: > 4 µM

Question: And the EC50 (Influenza A virus [27])?
Answer: > 4 µM

Question: What about the EC50 (Influenza A virus H3N2 [28]) of the same compound?
Answer: > 4 µM

Question: What about the EC50 (Influenza A virus H3N2 [29]) of the same compound?
Answer: > 4 µM

Question: What about the EC50 (Influenza B virus [30]) of the same compound?
Answer: > 4 µM

Question: And the EC50 (Influenza B virus [31])?
Answer: > 4 µM

Question: And the CC50 [32]?
Answer: 1.7 µM

Question: And the EC50 (Feline coronavirus)?
Answer: > 4 µM

Question: And the EC50 (Felid alphaherpesvirus 1)?
Answer: > 4 µM
